Peptide text beside a SMILES is read from it. * marks the point of attachment. Propionyl = CCC(=O)*
Tests used:
[1] = target: T1, human NMUR2 (Homo sapiens, UniProt Q9GZQ4); test: Competitive radioligand binding assay with [^125I]NMU-8
[2] = target: T1, human NMUR2; test: Functional in vitro FLIPR calcium mobilization assay; assay type: cell-based; details: SD
Method in brief: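 Recombinant Chem-1 cells overexpressing full-length human NMUR2, grown in DMEM/10% FBS with selection, seeded at 5×10^5 cells/mL 16 h before assay. Loaded with Calcium 6 dye plus 2 mM probenecid for 60 min at 37 °C. Fractions given as 12-point 1:3 dilutions in HBSS/20 mM Hepes/0.1% BSA, final 1.1 μM–[…]. Read by FLIPR at 0.5 Hz as peak minus baseline fluorescence; Hill fit, mean ± standard deviation of two experiments.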

T1 sequence (Q9GZQ4 whole entry): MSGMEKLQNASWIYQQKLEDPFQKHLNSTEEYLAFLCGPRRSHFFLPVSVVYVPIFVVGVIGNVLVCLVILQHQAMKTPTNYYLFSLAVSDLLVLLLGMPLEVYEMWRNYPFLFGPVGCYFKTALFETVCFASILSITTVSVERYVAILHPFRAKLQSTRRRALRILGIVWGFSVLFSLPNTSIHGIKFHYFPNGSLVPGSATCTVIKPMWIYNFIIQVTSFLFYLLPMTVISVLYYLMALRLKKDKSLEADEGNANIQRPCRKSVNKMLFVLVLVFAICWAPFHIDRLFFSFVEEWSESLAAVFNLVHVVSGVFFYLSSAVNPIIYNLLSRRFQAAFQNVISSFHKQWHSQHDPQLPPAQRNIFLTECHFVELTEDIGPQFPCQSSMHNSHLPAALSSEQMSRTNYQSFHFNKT

SMILES: CCC(=O)N[C@H](C(=O)N[C@@H](CC(C)C)C(=O)N[C@@H](CCC(N)=O)C(=O)N[C@@H](CCCNC(=N)N)C(=O)NCC(=O)N[C@@H](CO)C(=O)NCC(=O)N[C@H](C(=O)N[C@@H](C)C(=O)N[C@@H](C)C(=O)N[C@H](C(=O)N[C@@H](CC(=O)O)C(=O)N[C@@H](Cc1ccccc1)C(=O)N[C@H](C(=O)N[C@@H](CCCCN)C(=O)N[C@@H](CCCCN)C(=O)N[C@@H](CC(=O)O)C(=O)N[C@@H](Cc1c[nH]cn1)C(=O)N[C@H](C(=O)N[C@@H](C)C(=O)N[C@H](C(=O)N[C@@H](Cc1c[nH]c2ccccc12)C(=O)NCC(=O)N[C@@H](CCCNC(=N)N)C(=O)N1CCC[C@H]1C(=O)N[C@@H](Cc1ccccc1)C(=O)N[C@@H](Cc1ccccc1)C(=O)N[C@@H](CC(C)C)C(=O)N[C@@H](Cc1ccccc1)C(=O)N[C@@H](CCCNC(=N)N)C(=O)N1CCC[C@H]1C(=O)N[C@@H](CCCNC(=N)N)C(=O)N[C@@H](CC(N)=O)C(N)=O)[C@@H](C)O)[C@@H](C)O)[C@@H](C)O)C(C)C)[C@@H](C)O)[C@@H](C)CC [fraction c] (Propionyl-ILQRGSGTAAVDFTKKDHTATWGRPFFLFRPRN-NH2)
- IC50 [1]: 2.19 nM
- EC50 [2]: 1.02 nM

— publication PMC9851027 (ACS Omega, 2023)
